# Experimental data gathered from unrelated publications.
# Protocols differ between the studies behind these lines.
Compound,tested on,assay,test system,conditions,measurement,result
CNc1ccnc(Nc2cccc(-c3cccnc3)c2)n1,BJ,"cell growth or viability, ATP luminescence",,72 h,EC50,> 20 µM
CC[C@H]1OC(=O)[C@H](C)[C@@H](O[C@H]2C[C@@](C)(OC)[C@@H](O)[C@H](C)O2)[C@H](C)[C@@H](O[C@@H]2O[C@H](C)C[C@H](N(C)C)[C@H]2O)[C@](C)(OC)C[C@@H](C)C(=O)[C@H](C)[C@@H](O)[C@]1(C)O,Helicobacter pylori,"microbial growth, broth dilution",,0.24 µg/mL,inhibition,81.3%
COC(=O)c1cccc(-c2cccc(Nc3nccc(NC(C)C)n3)c2)c1,BJ,"cell growth or viability, ATP luminescence",,72 h,EC50,13.2 µM
Cc1ccc(-c2nc3ccccc3s2)cc1NC(=O)c1cc([N+](=O)[O-])c(NC2CCN(C)CC2)cc1Cl,BJ,"cell growth or viability, ATP luminescence",,,EC50,> 9.2 µM
CO/N=C(\C(=O)N[C@@H]1C(=O)N2C(C(=O)O)=C(CSc3nc(=O)c(=O)[nH]n3C)CS[C@H]12)c1csc(N)n1,Salmonella enterica,microbial growth,"F98, TYPHIMURIUM","20 h, pH 7",MIC,0.125 µg/mL
CONc1ccnc(Nc2cccc(-c3cccnc3)c2)n1,BJ,"cell growth or viability, ATP luminescence",,72 h,EC50,> 12 µM
O=C(O)c1ccc(O)cc1,Helicobacter pylori,"microbial growth, broth dilution",,62.5 µg/mL,inhibition,100%
CCN1CCN(c2cc3c(cc2F)c(=O)c(C(=O)O)cn3C2CC2)CC1,Salmonella enterica,microbial growth,"F98, TYPHIMURIUM","20 h, pH 7",MIC,0.0313 µg/mL
C[C@H](Nc1ccnc(Nc2cccc(-c3cccnc3)c2)n1)C(=O)O,BJ,"cell growth or viability, ATP luminescence",,72 h,EC50,> 9 µM
O=c1cc(-c2ccc(O)cc2)oc2cc(O)cc(O)c12,Helicobacter pylori,"microbial growth, broth dilution",,3.9 µg/mL,inhibition,100%
CN(C)[C@@H]1C(O)=C(C(N)=O)C(=O)[C@@]2(O)C(O)=C3C(=O)c4c(O)cccc4[C@@](C)(O)[C@H]3C[C@@H]12,Salmonella enterica,microbial growth,,"20 h, pH 5.5",MIC,1 µg/mL
O=c1cc(-c2ccc(O)c(O)c2)oc2cc(O)cc(O)c12,Helicobacter pylori,"microbial growth, broth dilution",,3.9 µg/mL,inhibition,100%
CS(=O)(=O)c1ccc([C@@H](O)[C@@H](CF)NC(=O)C(Cl)Cl)cc1,Salmonella enterica,microbial growth,ENTERITIDIS,"20 h, pH 7.2",MIC,8 µg/mL
